Assay outcomes from PubChem.
Compounds with a hit are over-represented: about 3.5% of the library has one in this group of screens.
MrgX1 antagonist = antagonists of human MrgX1 receptor, primary screen, HEK293 cells, Fluo-4 calcium flux; Mas-related G-protein coupled receptor member X1 (Homo sapiens), Q96LB2; BAM8-22 antagonism; hits give low values; B-score at 10 µM; hit rate 1.3% among 310,000;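 active = calcium-response B-score plate-corrected more than 3 library SD below zero, starting fluorescence within 5 deviations, no agonist response on first addition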;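 also: peak minus trough fluorescence over baseline after final BAM8-22 challenge near maximal dose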
Target sequence (Q96LB2 whole entry, looked up): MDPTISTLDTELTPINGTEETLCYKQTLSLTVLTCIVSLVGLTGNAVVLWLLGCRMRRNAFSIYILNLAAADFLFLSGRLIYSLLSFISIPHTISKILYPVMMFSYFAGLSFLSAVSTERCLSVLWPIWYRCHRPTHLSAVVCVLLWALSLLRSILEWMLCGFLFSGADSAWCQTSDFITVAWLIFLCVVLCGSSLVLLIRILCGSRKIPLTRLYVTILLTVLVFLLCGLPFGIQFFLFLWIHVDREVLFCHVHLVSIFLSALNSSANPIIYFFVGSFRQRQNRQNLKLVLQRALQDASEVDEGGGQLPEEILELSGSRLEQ
RGS4 pot = RGS4 potentiators or activators, primary screen, cell-based, HEK293 M3R inducible RGS4, calcium flux; carbachol calcium flux Fluo4; hits give low values; B-score at 10 µM; hit rate 0.92% among 310,000;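 active = B-score of the integrated calcium signal more than 4 SD below the library mean, with starting fluorescence not abnormally high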;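 also: negative B-score means reduced calcium response which marks RGS4 activation or potentiation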
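Assay system: HEK293 FlpIn-TREx cells, stable M3R, doxycycline-inducible RGS4 / Probe or stimulus: carbachol, ECmax concentration / Times: overnight RGS4 induction, 30 min dye load 37 °C, 20 min compound RT / Signal: kinetic calcium fluorescence imaging with Fluo4-AM dye, 2 µM / Measure: Agonist-evoked peak-minus-minimum fluorescence over baseline, integrated ratio, B score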
MrgX1 ag = agonists of human MrgX1 receptor, primary screen, HEK293 cells, Fluo-4 calcium flux; Fluo-4 calcium fluorescence, agonist mode; hits give high values; Mas-related G-protein coupled receptor member X1 (Homo sapiens), Q96LB2; hit rate 0.44% among 310,000; B-score at 10 µM; AID 588627, 2011;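 active = calcium response B-score plate-corrected fluorescence ratio at least 3 library SD, with starting fluorescence B-score inside 5 SD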
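System: HEK293 cells stably expressing human MrgX1 receptor; Dosing: test compound in the initial addition of three; Schedule: overnight plating, then 30 min 37 °C plus 30 min room-temperature dye loading; Detection: kinetic calcium dye fluorescence, Fluo-4 NW; Controls: per-plate positive and negative controls for Z′ factor.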
RGS4 block = RGS4 inhibitors, primary screen, cell-based, HEK293 M3R inducible RGS4, calcium flux; Regulator of G-protein signaling 4 (Homo sapiens), P49798; Fluo-4 calcium flux; hits give high values; triggered by carbachol at its EC20; B-score at 10 µM; hit rate 0.45% among 310,000; AID 463165, 2010;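 active = B-score, a plate-corrected calcium signal, over three deviations above library mean, with baseline fluorescence within five deviations of library mean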;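 also: RGS4 expression induced by doxycycline in cells with stable M3 receptor; B-score is computed from the integrated fluorescence ratio over baseline after carbachol; higher B-score means a larger calcium signal and so more RGS4 inhibition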
Target sequence (P49798 whole entry, looked up): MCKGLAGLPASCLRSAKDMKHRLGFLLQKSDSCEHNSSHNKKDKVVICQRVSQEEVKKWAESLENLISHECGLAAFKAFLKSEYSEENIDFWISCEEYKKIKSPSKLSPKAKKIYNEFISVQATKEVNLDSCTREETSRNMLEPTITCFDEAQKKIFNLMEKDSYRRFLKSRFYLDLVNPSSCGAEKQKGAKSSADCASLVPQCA
MrgX1 PAM = positive allosteric modulators of MrgX1, primary screen, HEK293 cells, Fluo-4 calcium flux; Mas-related G-protein coupled receptor member X1 (Homo sapiens), Q96LB2; FDSS; hits give high values; B-score at 10 µM; hit rate 0.63% among 310,000; AID 588675, 2011;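 active = plate-corrected calcium response at least 3 library SD above typical, normal starting fluorescence, not activating the receptor alone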;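 also: compound read alongside a low EC10 to EC30 dose of BAM8-22 agonist; peak minus trough fluorescence over baseline measured at the second addition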
Starred values were filed as active, the others as inactive; i = inactive.

SMILES	MrgX1 antagonist	RGS4 pot	MrgX1 ag	RGS4 block	MrgX1 PAM
Cc1cccc(NC(=O)c2n[nH]c([N+](=O)[O-])c2Br)c1C	i	i	i	i	7.1*
CCC(C)CCN1C(Nc2ccccc2)=NC[C@@H]1C (stereo not given in full)	i	i	i	i	i
C=CCn1c(SCC(=O)c2ccc(Br)cc2)nnc1C(CC(C)C)NC(=O)c1cccs1 (stereo not given)	-6.1*	i	i	i	i
O=C(COC(=O)[C@H](Cc1ccccc1)N1C(=O)c2ccccc2C1=O)Nc1ccc2c(c1)OCO2	i	i	i	i	i
CS(=O)(=O)N1N=C(c2ccccc2)CC1c1ccc2nccnc2c1 (stereo not given)	i	i	i	i	i
COc1ccccc1/C=C/C(=O)OCC(=O)NNC(=O)c1ccccc1	-5.2*	i	i	i	i
CC(=O)/C(N=Nc1cc2c(c([N+](=O)[O-])c1C)C(C)(C)CC2(C)C)=C(\C)O	i	i	i	i	9.4*
Cc1cc2cc(CNC(=S)Nc3ccc(OC(F)(F)F)cc3)ccc2[nH]1	i	i	i	i	i
O=C(N[C@@H]1CCC(=O)N(CC[C@H](Oc2ccccc2)c2ccccc2)CC1)OCc1ccccc1	i	i	i	i	i
c1ccc(CCNCCCOc2cccc3ccccc23)cc1	i	i	i	i	i
CC(C)c1ccc(-c2nnc(SCC(=O)NC3CC3)n2C)cc1	i	i	i	i	i
CNS(=O)(=O)c1cc(NC(=O)CCNC(=O)c2ccco2)ccc1C	i	i	i	i	i
O=[N+]([O-])c1ccc(OCCCCN2CCCCC2)cc1	i	-7.6*	i	i	i
O=C(Nc1ccc(F)cc1)c1cc(-c2ccccn2)nc2c(Cl)cccc12	i	i	i	i	i
O=C(CNC(=O)C(c1ccccc1)c1ccccc1)N/N=C\c1ccc(C(=O)O)cc1	i	i	i	i	i
Cc1nc2sc(C(=O)c3ccccc3)c(N)c2c(C)c1C	i	i	i	i	i
C=CCN1C(=O)S/C(=C/c2ccc(Sc3nc4ccccc4[nH]3)o2)C1=O	-6.8*	i	i	i	i
c1ccc(CN2CCN(CCOCCOc3ccc4c(c3)CCC4)CC2)cc1	-5.6*	i	i	i	i
Cc1ccc(C(=O)N(c2ccccc2)C2CC(C)N(C(=O)c3ccco3)c3ccccc32)cc1 (stereo not given)	i	i	i	i	17*
O=C(Oc1ccc(Br)cc1C(=S)N1CCOCC1)c1ccc([N+](=O)[O-])cc1[N+](=O)[O-]	i	-7.5*	i	i	i
Cc1cc(C)n(-c2ccc(C(F)(F)F)cc2[N+](=O)[O-])n1	i	-9.3*	i	i	i
Cc1ccccc1NC(=O)CSc1ccc(-c2ccc(-n3cccn3)cc2)nn1	i	i	i	i	i
CCc1ccc(-n2cc(-c3ccc(F)cc3)[n+]3c2SCCC3)cc1	i	-7.3*	i	i	i
COc1ccc(NC(=O)COc2ccccc2C(=O)NCC(c2ccccc2)N(C)C)cc1Cl (stereo not given)	i	-9.4*	i	i	i
O=c1c2ccccc2c(/C=N/NS(=O)(=O)c2ccccc2)c(O)n1-c1ccccn1	i	i	52*	i	i
SMILES	MrgX1 antagonist	RGS4 pot	MrgX1 ag	RGS4 block	MrgX1 PAM
COc1ccc(C(=O)/C=C/c2cccc(OCc3ccccc3)c2)cc1CSCC(=O)O	i	i	30*	i	i
NC(N)=N/N=C/c1ccc(Cl)c(Cl)c1	i	i	31*	i	i
C/C(=N/NC(=O)CSc1nc2ccccc2n1C)c1ccc(O)cc1	-4.9*	i	i	i	i
O=C(CC1Sc2ccccc2NC1=O)Nc1ccccc1[N+](=O)[O-] (stereo not given)	-6.7*	i	i	i	i
CCCN(CC1CC1)C(=O)COC(=O)c1ccc(CNS(=O)(=O)c2ccc(F)c(Cl)c2)cc1	-4.9*	i	i	i	i
O=C(Cc1cccs1)Nc1nnc(SCC(=O)N2CCCCC2)s1	i	i	i	i	i
O=C(N/N=C/c1ccncc1)c1ccc(NS(=O)(=O)c2cccs2)cc1	i	i	i	i	9.6*
CC(C)CN(C(=O)c1nn(C)c(=O)c2ccccc12)c1nc2ccccc2s1	i	i	i	i	7*
Cc1ccc(C)c(NC(=O)CCN2CCCC(C)C2)c1 (stereo not given)	i	i	i	i	i
CN(C)CCCNC(NC(=O)c1cccs1)C(Cl)(Cl)Cl (stereo not given)	i	i	i	i	i
CCNc1ccc(Br)cc(C(=O)/C=C/c2c(Cl)cccc2Cl)c1=O	-4.6*	i	i	i	i
CCCc1cc(-c2[nH]ncc2-c2ccc(C(=O)OCC)o2)c(O)cc1O	i	i	i	i	i
Cc1sc(NC(=O)C2CCCCC2C(=O)O)c(C(N)=O)c1-c1ccccc1 (stereo not given)	i	i	i	i	i
O=S(=O)(Nc1ccc(-c2ccc3nncn3n2)cc1)c1cccc(F)c1	i	i	i	i	i
Cc1cc(NC(=O)OC2CCCCC2)ccc1[N+](=O)[O-]	i	i	i	i	i
CCOc1ccc(N=c2scc(-c3ccccc3)n2CCO)cc1	i	i	i	i	i
COc1cc(-c2nnn(CC(=O)NC3CCS(=O)(=O)C3)n2)ccc1OCc1ccccc1 (stereo not given)	i	i	i	i	i
Cc1ccc(S(=O)(=O)c2cc3c(=O)n4ccccc4nc3n(Cc3ccco3)c2=N)cc1C	i	i	31*	i	i
Cc1ccc(-c2csc(NC(=O)COC(=O)c3cccc(S(=O)(=O)N4CCOCC4)c3)n2)cc1	-4.8*	i	i	i	i
Cc1ccc(S(=O)(=O)N2CCOC23CCN(S(=O)(=O)c2c(C)cc(C)cc2C)CC3)cc1	i	i	i	i	i
C[C@@H]1O[C@@H](OC2C(O)C(OCCc3ccc(O)c(O)c3)OC(CO)C2OC(=O)/C=C/c2ccc(O)c(O)c2)[C@H](O)[C@H](O)[C@H]1O (stereo not given in full)	-5.1*	i	i	i	i
